{
  "source": "ChEMBL document CHEMBL5303300",
  "about": "“EUbOPEN Chemogenomics Library - Multiplex” (2023)",
  "test_system": "HEK-293T",
  "experiment": "Multiplex assay against HEK293T",
  "assay_type": "toxicity, cell-based",
  "details": "human, number of replicates 2",
  "method_in_brief": "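At seeding, live cells were stained with Hoechst33342, BioTracker Green Microtubule Cytoskeleton Dye, MitoTracker Red and Annexin V Alexa Fluor 680. After compound addition they were imaged on a CQ1 microscope at 37°C and 5% CO2, and CellPathfinder machine-learning gating sorted them into Hoechst high-intensity objects or normal cells, with normal cells further split into healthy, pyknosed or fragmented nuclei and pyknosed cells into mitotic or apoptotic. Tubulin, mitochondrial-mass and membrane-permeability phenotypes are given as per cents of cells with healthy nuclei.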",
  "key": {"[1]": {"details": "12 h, 1 µM, compound concentration 1 uM"}, "[2]": {"details": "12 h, 10 µM, compound concentration 10 uM"}, "[3]": {"details": "24 h, 1 µM, compound concentration 1 uM"}, "[4]": {"details": "24 h, 10 µM, compound concentration 10 uM"}, "[5]": {"details": "48 h, 1 µM, compound concentration 1 uM"}, "[6]": {"details": "48 h, 10 µM, compound concentration 10 uM"}},
  "note": "Values joined by “and” are separate entries in the source; they are usually repeats but may differ in a detail not shown here. Equal entries are not always repeated.",
  "data": [
    {"smiles": "CN(C)CC#Cc1ccc2[nH]c3c(c2c1)-c1nc(N)ncc1CCC3", "values": [
      {"measurement": "Population Apoptotic (%)", "setting": "[1]", "result": 52, "unit": "%"},
      {"measurement": "Population Fragmented Nuclei (%)", "setting": "[1]", "result": "2% and 4%"},
      {"measurement": "Population Healthy Nuclei (%)", "setting": "[1]", "result": "81% and 82%"},
      {"measurement": "Population Hoechst High Intensity Objects (%)", "setting": "[1]", "result": "11% and 14%"},
      {"measurement": "Population Membrane Permeable-Phenotype (%)", "setting": "[1]", "result": 8, "unit": "%"},
      {"measurement": "Population Mitochondria Different-Phenotype (%)", "setting": "[1]", "result": "31% and 24%"},
      {"measurement": "Population Mitotic Cells (%)", "setting": "[1]", "result": 47, "unit": "%"},
      {"measurement": "Population Normal (%)", "setting": "[1]", "result": "89% and 85%"},
      {"measurement": "Population Pyknosed Nuclei (%)", "setting": "[1]", "result": "16% and 12%"},
      {"measurement": "Population Tubulin-Different-Phenotype (%)", "setting": "[1]", "result": 96, "unit": "%"},
      {"measurement": "Total Cell Count", "setting": "[1]", "result": "491 and 406"},
      {"measurement": "Population Apoptotic (%)", "setting": "[2]", "result": "52% and 44%"},
      {"measurement": "Population Fragmented Nuclei (%)", "setting": "[2]", "result": 3, "unit": "%"},
      {"measurement": "Population Healthy Nuclei (%)", "setting": "[2]", "result": 73, "unit": "%"},
      {"measurement": "Population Hoechst High Intensity Objects (%)", "setting": "[2]", "result": 12, "unit": "%"},
      {"measurement": "Population Membrane Permeable-Phenotype (%)", "setting": "[2]", "result": "5% and 4%"},
      {"measurement": "Population Mitochondria Different-Phenotype (%)", "setting": "[2]", "result": "28% and 23%"},
      {"measurement": "Population Mitotic Cells (%)", "setting": "[2]", "result": "47% and 55%"},
      {"measurement": "Population Normal (%)", "setting": "[2]", "result": 87, "unit": "%"},
      {"measurement": "Population Pyknosed Nuclei (%)", "setting": "[2]", "result": "22% and 23%"},
      {"measurement": "Population Tubulin-Different-Phenotype (%)", "setting": "[2]", "result": "93% and 96%"},
      {"measurement": "Total Cell Count", "setting": "[2]", "result": "350 and 360"},
      {"measurement": "Population Apoptotic (%)", "setting": "[3]", "result": "50% and 63%"},
      {"measurement": "Population Fragmented Nuclei (%)", "setting": "[3]", "result": "6% and 8%"},
      {"measurement": "Population Healthy Nuclei (%)", "setting": "[3]", "result": "83% and 80%"},
      {"measurement": "Population Hoechst High Intensity Objects (%)", "setting": "[3]", "result": 11, "unit": "%"},
      {"measurement": "Population Membrane Permeable-Phenotype (%)", "setting": "[3]", "result": "14% and 19%"},
      {"measurement": "Population Mitochondria Different-Phenotype (%)", "setting": "[3]", "result": "11% and 8%"},
      {"measurement": "Population Mitotic Cells (%)", "setting": "[3]", "result": "49% and 36%"},
      {"measurement": "Population Normal (%)", "setting": "[3]", "result": 88, "unit": "%"},
      {"measurement": "Population Pyknosed Nuclei (%)", "setting": "[3]", "result": "9% and 11%"},
      {"measurement": "Population Tubulin-Different-Phenotype (%)", "setting": "[3]", "result": "97% and 95%"},
      {"measurement": "Total Cell Count", "setting": "[3]", "result": "646 and 621"},
      {"measurement": "Population Apoptotic (%)", "setting": "[4]", "result": "50% and 55%"},
      {"measurement": "Population Fragmented Nuclei (%)", "setting": "[4]", "result": "3% and 5%"},
      {"measurement": "Population Healthy Nuclei (%)", "setting": "[4]", "result": "75% and 77%"},
      {"measurement": "Population Hoechst High Intensity Objects (%)", "setting": "[4]", "result": "16% and 11%"},
      {"measurement": "Population Membrane Permeable-Phenotype (%)", "setting": "[4]", "result": "8% and 5%"},
      {"measurement": "Population Mitochondria Different-Phenotype (%)", "setting": "[4]", "result": "12% and 9%"},
      {"measurement": "Population Mitotic Cells (%)", "setting": "[4]", "result": "50% and 44%"},
      {"measurement": "Population Normal (%)", "setting": "[4]", "result": "83% and 88%"},
      {"measurement": "Population Pyknosed Nuclei (%)", "setting": "[4]", "result": "20% and 16%"},
      {"measurement": "Population Tubulin-Different-Phenotype (%)", "setting": "[4]", "result": "88% and 94%"},
      {"measurement": "Total Cell Count", "setting": "[4]", "result": "381 and 452"},
      {"measurement": "Population Apoptotic (%)", "setting": "[5]", "result": "54% and 48%"},
      {"measurement": "Population Fragmented Nuclei (%)", "setting": "[5]", "result": 17, "unit": "%"},
      {"measurement": "Population Healthy Nuclei (%)", "setting": "[5]", "result": "78% and 77%"},
      {"measurement": "Population Hoechst High Intensity Objects (%)", "setting": "[5]", "result": "13% and 9%"},
      {"measurement": "Population Membrane Permeable-Phenotype (%)", "setting": "[5]", "result": "34% and 42%"},
      {"measurement": "Population Mitochondria Different-Phenotype (%)", "setting": "[5]", "result": 0, "unit": "%"},
      {"measurement": "Population Mitotic Cells (%)", "setting": "[5]", "result": "45% and 51%"},
      {"measurement": "Population Normal (%)", "setting": "[5]", "result": "86% and 90%"},
      {"measurement": "Population Pyknosed Nuclei (%)", "setting": "[5]", "result": 4, "unit": "%"},
      {"measurement": "Population Tubulin-Different-Phenotype (%)", "setting": "[5]", "result": "85% and 83%"},
      {"measurement": "Total Cell Count", "setting": "[5]", "result": "1491 and 1520"},
      {"measurement": "Population Apoptotic (%)", "setting": "[6]", "result": "47% and 50%"},
      {"measurement": "Population Fragmented Nuclei (%)", "setting": "[6]", "result": "8% and 6%"},
      {"measurement": "Population Healthy Nuclei (%)", "setting": "[6]", "result": "71% and 79%"},
      {"measurement": "Population Hoechst High Intensity Objects (%)", "setting": "[6]", "result": "20% and 18%"},
      {"measurement": "Population Membrane Permeable-Phenotype (%)", "setting": "[6]", "result": "9% and 11%"},
      {"measurement": "Population Mitochondria Different-Phenotype (%)", "setting": "[6]", "result": "1% and 0%"},
      {"measurement": "Population Mitotic Cells (%)", "setting": "[6]", "result": "52% and 49%"},
      {"measurement": "Population Normal (%)", "setting": "[6]", "result": "79% and 81%"},
      {"measurement": "Population Pyknosed Nuclei (%)", "setting": "[6]", "result": "19% and 13%"},
      {"measurement": "Population Tubulin-Different-Phenotype (%)", "setting": "[6]", "result": "93% and 90%"},
      {"measurement": "Total Cell Count", "setting": "[6]", "result": "505 and 520"}
    ]}
  ]
}
